Laboratory results taken from ChEMBL document CHEMBL3046946, “Design, synthesis, and insecticidal activities of new N-benzoyl-N'-phenyl-N'-sulfenylureas” (2009).
≈ marks a conversion by molar mass, not a printed value.

Tests used:
Format in all cases: functional
Culex pipiens pallens [1] = test: Insecticidal activity against fourth-instar larval stage of Culex pipiens pallens (mosquito) assessed as mortality at 2.5 mg/l at 25 +/-1degC after 8 days; conditions: 192 h
Procedure, shortened: (§1)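 Compounds dissolved in acetone, then diluted with distilled water to the test concentrations. Twenty fourth-instar larvae were placed in 10 mL of each test solution and reared for 8 days. Mortality was scored on a 0–100 scale, where 0 is no activity and 100 is total kill.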

Culex pipiens pallens [2] = test: Insecticidal activity against fourth-instar larval stage of Culex pipiens pallens (mosquito) assessed as mortality at 5 mg/l at 25 +/-1degC after 8 days; conditions: 192 h; procedure, shortened: as §1
Mythimna separata [3] = test: Insecticidal activity against fourth-instar larval stage of Mythimna separata (Oriental armyworm) in compound-pretreated corn leaves assessed as mortality at 50 mg/l at 25 +/-1degC after 4 days
Mythimna separata [4] = test: Insecticidal activity against fourth-instar larval stage of Mythimna separata (Oriental armyworm) in compound-pretreated corn leaves assessed as mortality at 100 mg/l at 25 +/-1degC after 4 days
Culex pipiens pallens [5] = test: Insecticidal activity against fourth-instar larval stage of Culex pipiens pallens (mosquito) assessed as mortality at 1 mg/l at 25 +/-1degC after 8 days; conditions: 192 h; procedure, shortened: as §1
Mythimna separata [6] = test: Insecticidal activity against fourth-instar larval stage of Mythimna separata (Oriental armyworm) in compound-pretreated corn leaves assessed as mortality at 200 mg/l at 25 +/-1degC after 4 days
Culex pipiens pallens [7] = test: Insecticidal activity against fourth-instar larval stage of Culex pipiens pallens (mosquito) assessed as mortality at 0.01 mg/l at 25 +/-1degC after 8 days; conditions: 192 h; procedure, shortened: as §1
Mythimna separata [8] = test: Insecticidal activity against fourth-instar larval stage of Mythimna separata (Oriental armyworm) in compound-pretreated corn leaves assessed as mortality at 0.25 mg/l at 25 +/-1degC after 4 days
Culex pipiens pallens [9] = test: Insecticidal activity against fourth-instar larval stage of Culex pipiens pallens (mosquito) assessed as mortality at 0.005 mg/l at 25 +/-1degC after 8 days; conditions: 192 h; procedure, shortened: as §1
Mythimna separata [10] = test: Insecticidal activity against fourth-instar larval stage of Mythimna separata (Oriental armyworm) in compound-pretreated corn leaves assessed as mortality at 0.5 mg/l at 25 +/-1degC after 4 days
Mythimna separata [11] = test: Insecticidal activity against fourth-instar larval stage of Mythimna separata (Oriental armyworm) in compound-pretreated corn leaves assessed as mortality at 1 mg/l at 25 +/-1degC after 4 days
Culex pipiens pallens [12] = test: Insecticidal activity against fourth-instar larval stage of Culex pipiens pallens (mosquito) assessed as mortality at 0.0025 mg/l at 25 +/-1degC after 8 days; conditions: 192 h; procedure, shortened: as §1
Plutella xylostella = test: Insecticidal activity against larvae of Plutella xylostella (diamondback moth) in cabbage leaves assessed as mortality at 25 +/-1degC treated for 5 secs before larval infestation measured after 4 days by leafdip method; conditions: 96 h
Procedure, shortened: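 Leaf-dip assay. Cabbage leaf disks (1.8 cm diameter) were dipped in test solution for 5 s, air-dried, and placed in tubes lined with filter paper. Ten second-instar larvae were added per tube. Percent mortality was read 4 days after treatment, in triplicate. LC50 was derived by Finney probit analysis of the mortality regression lines.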

Mythimna separata [13] = test: Insecticidal activity against fourth-instar larval stage of Mythimna separata (Oriental armyworm) in compound-pretreated corn leaves assessed as mortality at 2.5 mg/l at 25 +/-1degC after 4 days
Spodoptera exigua = test: Insecticidal activity against third-instar larval stage of Spodoptera exigua in cabbage leaves assessed as mortality at 25 +/-1degC treated for 5 secs before larval infestation measured after 4 days by leaf dip method; conditions: foliar, 96 h
Procedure, shortened: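 Leaf-dip assay. Fresh cabbage leaf disks (1.8 cm diameter) were dipped in test solution for 5 s before larvae were added. LC50 was calculated by Finney probit analysis of the mortality regression lines.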

SMILES | mortality at 0.01 µg/mL (Culex pipiens pallens [7]) [%] | mortality at 0.25 µg/mL (Mythimna separata [8]) [%] | mortality at 0.005 µg/mL (Culex pipiens pallens [9]) [%] | mortality at 0.5 µg/mL (Mythimna separata [10]) [%] | mortality at 1 µg/mL (Mythimna separata [11]) [%] | mortality at 0.0025 µg/mL (Culex pipiens pallens [12]) [%] | other results
CCN(CC)SN(C(=O)NC(=O)c1c(F)cccc1F)c1ccccc1 | – | – | – | – | – | – | mortality at 2.5 µg/mL (Culex pipiens pallens [1]): 100%; mortality at 5 µg/mL (Culex pipiens pallens [2]): 100%; mortality at 50 µg/mL (Mythimna separata [3]): 20%; mortality at 100 µg/mL (Mythimna separata [4]): 40%; mortality at 1 µg/mL (Culex pipiens pallens [5]): 30%; mortality at 200 µg/mL (Mythimna separata [6]): 70%
O=C(NC(=O)N(SN1CCCCC1)c1ccc(Cl)cc1)c1c(F)cccc1F | 90 | 20 | 0 | 100 | 100 | 0 | –
O=C(NC(=O)N(SNc1ccc(OC(F)(F)F)cc1)c1ccc(OC(F)(F)F)cc1)c1c(F)cccc1F | – | 40 | – | 90 | 100 | – | –
O=C(NC(=O)c1c(F)cccc1F)Nc1ccc(Cl)cc1 [DIFLUBENZURON] | 100 | 45 | 50 | 100 | 100 | 10 | –
O=C(NC(=O)c1ccccc1Cl)Nc1ccc(OC(F)(F)F)cc1 [TRIFLUMURON] | – | 20 | – | 40 | 95 | – | LC50 (Plutella xylostella): 49.3 µg/mL (≈ 137 µM); mortality at 2.5 µg/mL (Mythimna separata [13]): 100%; LC50 (Spodoptera exigua): 12 µg/mL (≈ 33.5 µM)
CCN(CC)SN(C(=O)NC(=O)c1c(F)cccc1F)c1ccc(OC(F)(F)F)cc1 | 100 | 60 | 100 | 100 | 100 | 40 | –
O=C(NC(=O)N(SSN(C(=O)NC(=O)c1c(F)cccc1F)c1ccc(OC(F)(F)F)cc1)c1ccc(OC(F)(F)F)cc1)c1ccccc1Cl | – | 0 | – | 40 | 100 | – | –
O=C(NC(=O)N(SSN(C(=O)NC(=O)c1c(F)cccc1F)c1ccc(OC(F)(F)F)cc1)c1ccc(OC(F)(F)F)cc1)c1c(F)cccc1F | – | 20 | – | 50 | 100 | – | –
CCN(CC)SN(C(=O)NC(=O)c1c(F)cccc1F)c1ccc(Cl)cc1 | 100 | 20 | 10 | 70 | 100 | 10 | –
O=C(NC(=O)N(SN1CCOCC1)c1ccc(OC(F)(F)F)cc1)c1c(F)cccc1F | 100 | 80 | 100 | 100 | 100 | 20 | LC50 (Plutella xylostella): 45.1 µg/mL (≈ 94.5 µM); LC50 (Spodoptera exigua): 21.4 µg/mL (≈ 44.9 µM)
O=C(NC(=O)N(SSNc1ccc(OC(F)(F)F)cc1)c1ccc(OC(F)(F)F)cc1)c1c(F)cccc1F | – | 30 | – | 90 | 100 | – | –
CCOC(=O)CCN(Cc1ccccc1)SN(C(=O)NC(=O)c1c(F)cccc1F)c1ccccc1 | – | – | – | – | – | – | mortality at 2.5 µg/mL (Culex pipiens pallens [1]): 60%; mortality at 5 µg/mL (Culex pipiens pallens [2]): 100%; mortality at 50 µg/mL (Mythimna separata [3]): 30%; mortality at 100 µg/mL (Mythimna separata [4]): 40%; mortality at 1 µg/mL (Culex pipiens pallens [5]): 20%; mortality at 200 µg/mL (Mythimna separata [6]): 70%
O=C(NC(=O)N(SSNc1ccc(OC(F)(F)F)cc1)c1ccc(OC(F)(F)F)cc1)c1ccccc1Cl | – | 30 | – | 60 | 100 | – | –
